The record followed here is ChEMBL document CHEMBL2069293, “Design, synthesis and evaluation of the inhibitory selectivity of novel trans-resveratrol analogues on human recombinant CYP1A1, CYP1A2 and CYP1B1” (Bioorg Med Chem, 2012).

A value given as a limit tells only on which side of the number the result lay.

What all share (type): ADME
For data set [1], the target named is T1, Cytochrome P450 1A2 (Homo sapiens, UniProt P05177).
T1 sequence (P05177 whole entry): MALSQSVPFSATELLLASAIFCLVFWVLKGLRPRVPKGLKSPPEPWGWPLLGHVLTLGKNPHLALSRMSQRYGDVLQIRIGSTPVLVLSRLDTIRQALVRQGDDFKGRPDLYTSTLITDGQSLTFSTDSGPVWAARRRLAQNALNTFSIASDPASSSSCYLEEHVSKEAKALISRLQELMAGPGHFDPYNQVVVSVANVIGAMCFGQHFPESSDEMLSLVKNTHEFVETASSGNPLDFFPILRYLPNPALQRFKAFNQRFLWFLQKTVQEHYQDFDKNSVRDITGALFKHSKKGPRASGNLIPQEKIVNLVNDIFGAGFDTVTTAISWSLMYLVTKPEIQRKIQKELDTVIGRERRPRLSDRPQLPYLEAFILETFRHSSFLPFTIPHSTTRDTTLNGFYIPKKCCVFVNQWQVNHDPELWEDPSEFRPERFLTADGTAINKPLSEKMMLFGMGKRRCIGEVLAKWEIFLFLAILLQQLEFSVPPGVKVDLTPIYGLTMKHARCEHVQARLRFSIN
Briefly: Inhibition of human recombinant CYP1A2 by spectrophotometry based 7-ethoxyresorufin O-deethylation enzyme assay. The essentials:
(§1)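 EROD assay: fresh DMSO solutions of test compound over various concentrations with 2 µM 7-ethoxyresorufin, 1.3 mM NADP+, 3.3 mM glucose-6-phosphate, 0.5 U/ml G6PDH, 3.3 mM MgCl2 in 100 mM potassium phosphate pH 7.4. Started with enzyme (1.25 pmol CYP1A1, or 5 pmol CYP1A2 or CYP1B1), 37 °C, 15 min. Resorufin fluorescence (ex 550/em 585) against resorufin standard. IC50 read graphically from % of control activity; three parallel experiments.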

Another data set has as its target T2, Cytochrome P450 1A1 (Homo sapiens, UniProt P04798).
T2 sequence (P04798 whole entry): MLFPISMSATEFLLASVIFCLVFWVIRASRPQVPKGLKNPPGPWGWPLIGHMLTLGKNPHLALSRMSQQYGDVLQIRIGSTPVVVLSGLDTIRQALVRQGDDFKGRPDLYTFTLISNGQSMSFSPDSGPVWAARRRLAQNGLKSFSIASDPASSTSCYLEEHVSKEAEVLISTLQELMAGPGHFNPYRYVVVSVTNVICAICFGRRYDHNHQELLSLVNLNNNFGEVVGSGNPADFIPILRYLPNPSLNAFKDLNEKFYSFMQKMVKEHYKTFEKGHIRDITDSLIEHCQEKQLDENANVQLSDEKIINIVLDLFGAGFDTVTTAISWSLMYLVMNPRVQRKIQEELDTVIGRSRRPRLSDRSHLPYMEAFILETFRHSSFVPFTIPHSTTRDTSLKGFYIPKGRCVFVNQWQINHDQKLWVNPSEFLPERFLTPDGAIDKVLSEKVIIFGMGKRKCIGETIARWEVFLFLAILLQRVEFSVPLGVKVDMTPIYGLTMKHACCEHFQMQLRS
As to the kind of experiment: Inhibition of human recombinant CYP1A1 by spectrophotometry based 7-ethoxyresorufin O-deethylation enzyme assay. The essentials: as §1

In the next data set the target is T3, Cytochrome P450 1B1 (Homo sapiens, UniProt Q16678).
T3 sequence (Q16678 whole entry): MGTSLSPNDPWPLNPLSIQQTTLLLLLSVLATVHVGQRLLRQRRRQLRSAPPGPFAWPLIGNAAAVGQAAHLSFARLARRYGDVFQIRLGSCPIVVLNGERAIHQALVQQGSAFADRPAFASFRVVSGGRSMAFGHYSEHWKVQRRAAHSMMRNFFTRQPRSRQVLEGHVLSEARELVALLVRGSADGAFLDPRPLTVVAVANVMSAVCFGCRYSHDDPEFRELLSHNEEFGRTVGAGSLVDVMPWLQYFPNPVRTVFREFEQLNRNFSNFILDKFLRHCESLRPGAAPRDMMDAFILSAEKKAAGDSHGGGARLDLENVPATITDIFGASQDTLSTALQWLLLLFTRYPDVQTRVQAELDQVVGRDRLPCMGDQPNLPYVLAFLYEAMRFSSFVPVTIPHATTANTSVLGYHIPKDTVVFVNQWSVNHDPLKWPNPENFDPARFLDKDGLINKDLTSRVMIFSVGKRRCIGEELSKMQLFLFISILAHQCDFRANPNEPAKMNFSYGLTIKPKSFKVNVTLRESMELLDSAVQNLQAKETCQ
Briefly: Inhibition of human recombinant CYP1B1 by spectrophotometry based 7-ethoxyresorufin O-deethylation enzyme assay. The essentials: as §1

In a further data set the test system is CYP1A2 / CYP1A1. As to the kind of experiment: Selectivity ratio, ratio of IC50 for human recombinant CYP1A2 to IC50 for human recombinant CYP1A1. The conditions noted are these: recombinant CYP1A2 and recombinant CYP1A1, read-out: Ratio IC50.
The subject of another data set is CYP1A2 / CYP1B1. As to the kind of experiment: Selectivity ratio, ratio of IC50 for human recombinant CYP1A2 to IC50 for human recombinant CYP1B1. Conditions: recombinant CYP1A2 and recombinant CYP1B1, read-out: Ratio IC50.
Data set [2] has as its target T1, Cytochrome P450 1A2. Briefly: Activity of human recombinant CYP1A2 assessed as NADPH oxidation level per pmol of CYP1A2 level at 10 uM by spectrophotometry. Conditions: recombinant enzyme. The essentials: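 NADPH oxidation by human recombinant CYP1A2 (5 pmol/ml) in Tris buffer pH 7.4 with stilbene at 1–50 µM. Reaction started with 0.2 mM NADPH, 37 °C, 3 min. Absorbance at 340 nm read every 15 s; NADPH oxidized calculated with extinction coefficient 6.22 mM-1 cm-1.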

On to `COc1ccccc1/C=C/c1ccc(SC)cc1`, for which the IC50 on Cytochrome P450 1A2 [1] turned out to be 7500 nM; at Cytochrome P450 1A1, 1000 nM; on Cytochrome P450 1B1 it was 300 nM. For the same molecule, the selectivity ratio with CYP1A2 / CYP1A1 was found to be 7.5; in the data set with CYP1A2 / CYP1B1, 25. In addition, at Cytochrome P450 1A2 [2], the Activity is less than 0.3 µM/min.
For the molecule `COc1cccc(/C=C/c2ccc(SC)cc2)c1`, the values for the IC50 on Cytochrome P450 1A2 [1], on Cytochrome P450 1A1 and on Cytochrome P450 1B1 were 11500 nM, 1100 nM and 500 nM, respectively. The selectivity ratio with CYP1A2 / CYP1A1 amounted to 10.5; with CYP1A2 / CYP1B1, 23. Further, at Cytochrome P450 1A2 [2], the Activity is less than 0.3 µM/min.
For `COc1ccc(/C=C/c2ccc(SC)cc2)cc1`, the IC50 on Cytochrome P450 1A2 [1] was found to be 23000 nM; at Cytochrome P450 1A1, 28000 nM; at Cytochrome P450 1B1 it was 5500 nM. Also, the values for the selectivity ratio in the data set on CYP1A2 / CYP1A1 and in the data set with CYP1A2 / CYP1B1 were 0.8 and 4.2, respectively. Besides, at Cytochrome P450 1A2 [2], the Activity was less than 0.3 µM/min.
Consider `COc1cccc(/C=C/c2ccc(SC)cc2)c1OC`, for which the IC50 at Cytochrome P450 1A2 [1] amounted to 22000 nM; at Cytochrome P450 1A1, 1800 nM; at Cytochrome P450 1B1, 1100 nM. Also, the selectivity ratio with CYP1A2 / CYP1A1 came out at 12.2; in the data set with CYP1A2 / CYP1B1 it was 20. At Cytochrome P450 1A2 [2], the Activity is less than 0.3 µM/min.
In the case of `COc1ccc(/C=C/c2ccc(SC)cc2)c(OC)c1`, the results for the IC50 at Cytochrome P450 1A2 [1], at Cytochrome P450 1A1 and on Cytochrome P450 1B1 were 8100 nM, 2400 nM and 2000 nM, respectively. Besides, the selectivity ratio was found to be 3.4 in the data set with CYP1A2 / CYP1A1 and 4.1 in the data set with CYP1A2 / CYP1B1. Moreover, the Activity at Cytochrome P450 1A2 [2] is less than 0.3 µM/min.
For `COc1ccc(OC)c(/C=C/c2ccc(SC)cc2)c1`, the IC50 on Cytochrome P450 1A2 [1] is 39500 nM; at Cytochrome P450 1A1, 3800 nM; on Cytochrome P450 1B1, 1100 nM. The selectivity ratio in the data set on CYP1A2 / CYP1A1 was determined as 10.4; in the data set with CYP1A2 / CYP1B1, 35.9. For the same molecule, the Activity at Cytochrome P450 1A2 [2] was less than 0.3 µM/min.
On to `COc1cc(/C=C/c2ccc(SC)cc2)cc(OC)c1`, for which the 50% inhibitory concentration (IC50) on Cytochrome P450 1A2 [1] stood at 5000 nM; on Cytochrome P450 1A1, 1400 nM; on Cytochrome P450 1B1 it was 1500 nM. In addition, the values for the selectivity ratio with CYP1A2 / CYP1A1 and in the data set with CYP1A2 / CYP1B1 were 3.6 and 3.3, respectively. On Cytochrome P450 1A2 [2], the Activity was less than 0.3 µM/min.
Take `COc1ccc(/C=C/c2ccc(SC)cc2)c(OC)c1OC`: the values for the half-maximal inhibitory concentration (IC50) on Cytochrome P450 1A2 [1], on Cytochrome P450 1A1 and on Cytochrome P450 1B1 were more than 50000 nM, 900 nM and 1000 nM, respectively. Further, the results for the selectivity ratio in the data set with CYP1A2 / CYP1A1 and in the data set on CYP1A2 / CYP1B1 were more than 55.5 and more than 50, respectively. Further, the Activity at Cytochrome P450 1A2 [2] was less than 0.6 µM/min.
Regarding `COc1cc(OC)c(OC)cc1/C=C/c1ccc(SC)cc1`, the values for the IC50 at Cytochrome P450 1A2 [1], on Cytochrome P450 1A1 and on Cytochrome P450 1B1 were 15000 nM, 800 nM and 900 nM, respectively. The selectivity ratio with CYP1A2 / CYP1A1 was determined as 18.7; with CYP1A2 / CYP1B1 it was 16.7. Besides, the Activity at Cytochrome P450 1A2 [2] came to 2.91 µM/min.
Consider `COc1cc(OC)c(/C=C/c2ccc(SC)cc2)c(OC)c1`, for which the results for the IC50 at Cytochrome P450 1A2 [1], on Cytochrome P450 1A1 and at Cytochrome P450 1B1 were 6500 nM, 400 nM and 500 nM, respectively. Also, the values for the selectivity ratio with CYP1A2 / CYP1A1 and in the data set with CYP1A2 / CYP1B1 were 16.3 and 17, respectively. Also, at Cytochrome P450 1A2 [2], the Activity was less than 0.3 µM/min.
Take `CSc1ccc(/C=C/c2ccccc2Cl)cc1`: the IC50 on Cytochrome P450 1A2 [1] stood at 14500 nM; at Cytochrome P450 1A1, 1000 nM; on Cytochrome P450 1B1 it was 300 nM. In addition, the selectivity ratio in the data set on CYP1A2 / CYP1A1 was 14.5; in the data set with CYP1A2 / CYP1B1, 48.3.
Turning to `COc1cc(/C=C/c2ccc(SC)cc2)cc(OC)c1OC`, the IC50 came to 7000 nM at Cytochrome P450 1A2 [1], 3600 nM at Cytochrome P450 1A1 and 2600 nM at Cytochrome P450 1B1. In addition, the results for the selectivity ratio in the data set with CYP1A2 / CYP1A1 and with CYP1A2 / CYP1B1 were 1.9 and 2.7, respectively. In addition, the Activity at Cytochrome P450 1A2 [2] was 2.22 µM/min.
